Measured values reported in ChEMBL document CHEMBL1156940, “Modified cap group suberoylanilide hydroxamic acid histone deacetylase inhibitor derivatives reveal improved selective antileukemic activity” (J Med Chem, 2010).
Activity calls are given as the source filed them. The calls are words filed in the database; no cut-off is given here.

Tests used:
[1] = system: K562; test: Antiproliferative activity against human K562 cells after 48 hrs by cell titer-glo assay; type: functional, cell-based; settings: K562, 48 h
Procedure, shortened: (§1)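 Cells kept in RPMI-1640 with 10% FBS at 37 °C, 5% CO2. 10^4 suspension cells were plated immediately before dosing. Compounds were added at 0.1–100 µM, final 1% DMSO, with DMSO vehicle control, and incubated 48 h. CellTiter-Glo luminescence was read. EC50 is the dose reducing luminescence to 50% of untreated cultures.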

[2] = target: T1, Protein deacetylase HDAC6 (Homo sapiens) (UniProt Q9UBN7); test: Inhibition of recombinant FLAG-tagged HDAC6 assessed as [3H]acetic acid release preincubated for 30 mins measured after 2 hrs by scintillation counting
T1 sequence (whole entry): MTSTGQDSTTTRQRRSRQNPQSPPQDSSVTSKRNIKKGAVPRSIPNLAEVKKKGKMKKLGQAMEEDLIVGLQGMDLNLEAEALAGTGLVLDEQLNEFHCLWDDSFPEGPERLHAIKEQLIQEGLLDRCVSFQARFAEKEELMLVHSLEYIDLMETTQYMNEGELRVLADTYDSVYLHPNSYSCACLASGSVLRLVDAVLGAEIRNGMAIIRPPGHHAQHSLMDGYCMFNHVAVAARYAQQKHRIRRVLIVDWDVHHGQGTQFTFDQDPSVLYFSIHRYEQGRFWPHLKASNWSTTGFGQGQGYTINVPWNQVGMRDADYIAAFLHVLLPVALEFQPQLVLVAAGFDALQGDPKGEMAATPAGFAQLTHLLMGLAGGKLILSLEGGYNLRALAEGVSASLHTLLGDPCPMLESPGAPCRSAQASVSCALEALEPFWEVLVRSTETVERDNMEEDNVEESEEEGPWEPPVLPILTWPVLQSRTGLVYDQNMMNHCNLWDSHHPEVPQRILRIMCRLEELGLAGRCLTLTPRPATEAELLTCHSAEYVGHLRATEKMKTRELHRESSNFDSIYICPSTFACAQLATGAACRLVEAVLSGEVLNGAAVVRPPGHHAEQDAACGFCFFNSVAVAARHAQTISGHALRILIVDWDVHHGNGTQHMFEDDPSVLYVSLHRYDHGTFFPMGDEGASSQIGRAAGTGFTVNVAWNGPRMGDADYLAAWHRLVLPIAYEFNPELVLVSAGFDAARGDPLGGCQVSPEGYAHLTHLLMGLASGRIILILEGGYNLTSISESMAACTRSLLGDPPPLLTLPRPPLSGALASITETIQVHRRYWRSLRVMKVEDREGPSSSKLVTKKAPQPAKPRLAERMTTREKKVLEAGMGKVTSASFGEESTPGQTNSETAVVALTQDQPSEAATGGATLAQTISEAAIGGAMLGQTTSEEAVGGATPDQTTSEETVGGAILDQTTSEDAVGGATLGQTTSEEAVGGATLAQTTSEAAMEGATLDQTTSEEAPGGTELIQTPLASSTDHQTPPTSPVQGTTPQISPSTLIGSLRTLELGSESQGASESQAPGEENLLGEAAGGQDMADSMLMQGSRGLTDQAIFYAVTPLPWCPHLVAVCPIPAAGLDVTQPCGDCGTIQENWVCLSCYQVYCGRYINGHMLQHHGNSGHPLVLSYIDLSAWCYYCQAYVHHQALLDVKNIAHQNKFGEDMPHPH
Procedure, shortened: (§2)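 FLAG-tagged HDAC1 or HDAC6 was immunopurified from stably expressing cell lines and washed in HDAC buffer (10 mM Tris-HCl pH 8.0, 10 mM NaCl, 10% glycerol). Enzyme was preincubated with inhibitor (1 µM) for 30 min at 4 °C, then given 20 000 cpm [3H]peracetylated H4 peptide for 2 h at 37 °C. The reaction was stopped with acetic acid/HCl, extracted into ethyl acetate, and released [3H]acetate counted by scintillation.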

[3] = system: Mus musculus; test: Toxicity in FVB mouse assessed as effect on mean platelet volume at 50 mg/kg, po administered 5 times per week for 2 weeks (reference value: 8.8 +/- 0.1 microm^3); type: organism-based; set-up: dose 50 mg/kg, route oral; settings: in vivo, 336 h
Procedure, shortened: (§3)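 8-week-old FVB mice were housed specific-pathogen-free and randomly assigned, n = 3 per group. They received 50 mg/kg compound or vehicle alone by oral gavage, five times weekly for 2 weeks. Body weight and survival were monitored. Differential blood counts came from nonlethal retro-orbital bleeds before study (J-5), during study (J5) and at end point (J12). Values are means ± spread for n = 3.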

[4] = system: Mus musculus; test: Toxicity in FVB mouse assessed as mortality at 50 mg/kg, po administered 5 times per week for 2 weeks; type: organism-based; set-up: dose 50 mg/kg, route oral; settings: in vivo, 336 h
Procedure, shortened: (§4)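 8-week-old Fvb mice, SPF-housed in ventilated cages with acidified water, randomly assigned (n = 3 per group) to compound or solvent-only vehicle. Dosing was by oral gavage five times weekly for 2 weeks. Survival was monitored with body weight and blood counts during dosing, and deaths were also recorded during the month after treatment stopped.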

[5] = system: Jurkat; test: Antiproliferative activity against human Jurkat JA16 cells after 48 hrs by cell titer-glo assay; type: functional, cell-based
[6] = system: Mus musculus; test: Toxicity in FVB mouse assessed as effect on hematocrit at 50 mg/kg, po administered 5 times per week for 2 weeks measured during test; type: organism-based; set-up: dose 50 mg/kg, route oral; settings: in vivo, 336 h; procedure, shortened: as §3
[7] = system: Mus musculus; test: Toxicity in FVB mouse assessed as mortality at 50 mg/kg, po administered 5 times per week for 2 weeks measured up to 1 month; type: organism-based; set-up: dose 50 mg/kg, route oral; settings: in vivo, 336 h; procedure, shortened: as §4
[8] = target: Histone deacetylase 1 (Homo sapiens) (UniProt Q13547); test: Inhibition of recombinant FLAG-tagged HDAC1 assessed as [3H]acetic acid release preincubated for 30 mins measured after 2 hrs by scintillation counting; procedure, shortened: as §2
Sequence of Histone deacetylase 1 (Homo sapiens) (Q13547 whole entry): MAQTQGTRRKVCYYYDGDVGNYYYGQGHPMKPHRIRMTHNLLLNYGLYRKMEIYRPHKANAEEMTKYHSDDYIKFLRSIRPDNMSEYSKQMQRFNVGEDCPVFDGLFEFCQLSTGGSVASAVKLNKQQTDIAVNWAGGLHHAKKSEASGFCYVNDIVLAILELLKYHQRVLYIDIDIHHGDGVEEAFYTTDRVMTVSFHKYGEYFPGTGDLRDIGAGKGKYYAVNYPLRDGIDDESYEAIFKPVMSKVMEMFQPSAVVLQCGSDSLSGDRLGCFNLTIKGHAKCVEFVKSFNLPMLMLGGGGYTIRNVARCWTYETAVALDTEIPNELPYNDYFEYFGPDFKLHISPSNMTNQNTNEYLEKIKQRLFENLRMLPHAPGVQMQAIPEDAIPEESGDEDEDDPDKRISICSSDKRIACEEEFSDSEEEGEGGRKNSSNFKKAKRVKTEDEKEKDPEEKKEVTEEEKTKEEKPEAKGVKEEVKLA

[9] = system: Mus musculus; test: Toxicity in FVB mouse assessed as effect on mean cell volume of red cells at 50 mg/kg, po administered 5 times per week for 2 weeks (reference value: 43.9 +/- 0.5 microm^3); settings: in vivo, 336 h
[10] = system: U-937; test: Antiproliferative activity against human U937 cells after 48 hrs by cell titer-glo assay; type: functional, cell-based; settings: U-937, 48 h; procedure, shortened: as §1
[11] = system: HT-29; test: Antiproliferative activity against human HT-29 cells after 48 hrs by cell titer-glo assay; type: functional, cell-based; settings: HT-29, 48 h
[12] = Therapeutic ratio, EC50 for human PBMC to EC50 for human 937 cells; settings: human PBMC versus human 937 cells
[13] = system: Mus musculus; test: Toxicity in FVB mouse assessed as effect on number of platelets at 50 mg/kg, po administered 5 times per week for 2 weeks (reference value: 514 +/- 42.8 10^3/mm^3); type: organism-based; set-up: dose 50 mg/kg, route oral; settings: in vivo, 336 h; procedure, shortened: as §3
[14] = system: HL-60; test: Antiproliferative activity against human HL60 cells after 48 hrs by cell titer-glo assay; type: functional, cell-based; settings: HL-60, 48 h
[15] = system: Mus musculus; test: Toxicity in FVB mouse assessed as effect on number of RBC at 50 mg/kg, po administered 5 times per week for 2 weeks measured during test (reference value: 8.1 +/- 0.2 10^6/mm^3); type: organism-based; set-up: dose 50 mg/kg, route oral; settings: in vivo, 336 h; procedure, shortened: as §3
[16] = system: Mus musculus; test: Toxicity in FVB mouse assessed as effect on number of WBC at 50 mg/kg, po administered 5 times per week for 2 weeks (reference value: 9.1 +/- 0.2 10^3/mm^3); type: organism-based; set-up: dose 50 mg/kg, route oral; settings: in vivo, 336 h; procedure, shortened: as §3
[17] = system: Mus musculus; test: Toxicity in FVB mouse assessed as effect on body weight at 50 mg/kg, po administered 5 times per week for 2 weeks; type: organism-based; set-up: dose 50 mg/kg, route oral; settings: in vivo, 336 h; procedure, shortened: as §3
[18] = system: Mus musculus; test: Toxicity in FVB mouse assessed as effect on mean platelet volume at 50 mg/kg, po administered 5 times per week for 2 weeks measured during test (reference value: 8.4 +/- 0.5 microm^3); type: organism-based; set-up: dose 50 mg/kg, route oral; settings: in vivo, 336 h; procedure, shortened: as §3
[19] = system: Mus musculus; test: Toxicity in FVB mouse assessed as effect on mean cell volume of red cells at 50 mg/kg, po administered 5 times per week for 2 weeks measured during test (reference value: 43.7 +/- 0.4 microm^3); type: organism-based; set-up: dose 50 mg/kg, route oral; settings: in vivo, 336 h; procedure, shortened: as §3
[20] = system: SK-BR-3; test: Antiproliferative activity against human SK-BR-3 cells after 48 hrs by cell titer-glo assay; type: functional, cell-based; settings: SK-BR-3, 48 h
[21] = system: Mus musculus; test: Toxicity in FVB mouse assessed as effect on number of platelets at 50 mg/kg, po administered 5 times per week for 2 weeks measured during test (reference value: 454 +/- 93 10^3/mm^3); type: organism-based; set-up: dose 50 mg/kg, route oral; settings: in vivo, 336 h; procedure, shortened: as §3
[22] = system: Mus musculus; test: Toxicity in FVB mouse assessed as effect on body weight at 50 mg/kg, po administered 5 times per week for 2 weeks measured during test; type: organism-based; set-up: dose 50 mg/kg, route oral; settings: in vivo, 336 h; procedure, shortened: as §3
[23] = system: Mus musculus; test: Toxicity in FVB mouse assessed as effect on number of WBC at 50 mg/kg, po administered 5 times per week for 2 weeks measured during test (reference value: 9.1 +/- 0.2 10^3/mm^3); type: organism-based; set-up: dose 50 mg/kg, route oral; settings: in vivo, 336 h; procedure, shortened: as §3
[24] = system: Mus musculus; test: Toxicity in FVB mouse assessed as effect on number of RBC at 50 mg/kg, po administered 5 times per week for 2 weeks (reference value: 7.7 +/- 0.1 10^6/mm^3); type: organism-based; set-up: dose 50 mg/kg, route oral; settings: in vivo, 336 h; procedure, shortened: as §3
[25] = system: Mus musculus; test: Toxicity in FVB mouse assessed as effect on hematocrit at 50 mg/kg, po administered 5 times per week for 2 weeks; type: organism-based; set-up: dose 50 mg/kg, route oral; settings: in vivo, 336 h; procedure, shortened: as §3

O=C(CCCCCCC(=O)Nc1ccc(I)cc1)NO
EC50 [1]: 1300 nM | Activity [2]: Active | Activity [3]: 8.7 um3 | Activity [4]: Non-toxic | EC50 [5]: 240 nM | Activity [6]: 35.2% | Activity [7]: Non-toxic | Activity [8]: Active | Activity [9]: 43.7 um3 | EC50 [10]: 120 nM | EC50 [11]: 950 nM | selectivity ratio [12]: 30 | Activity [13]: 537 10^3/mm3 | EC50 [14]: 850 nM | Activity [15]: 8.02 10^6/mm3 | Activity [16]: 7.5 10^3/mm3 | Activity [17]: 97.8% | Activity [18]: 8.6 um3 | Activity [19]: 43.9 um3 | EC50 [20]: 1100 nM | Activity [21]: 478.3 10^3/mm3 | Activity [22]: 99.7% | Activity [23]: 7.5 10^3/mm3 | Activity [24]: 6.9 10^6/mm3 | Activity [25]: 30.2%
